# Measured values as given in ChEMBL document CHEMBL5149972, “Novel Antimalarial Tetrazoles and Amides Active against the Hemoglobin Degradation Pathway in Plasmodium falciparum” (J Med Chem, 2021).
# pEC50, pIC50: −log10 of the molar value. Active and inactive are the calls of the source. The rule behind the calls is not given here.
# What was measured:
# [1] = test system: Plasmodium falciparum; experiment: Antiplasmodial activity against asexual blood stage Plasmodium falciparum 3D7 infected in human RBC assessed as parasite growth inhibition incubated for 72 hrs by SYBR Green dye based fluorescence assay; type: functional, organism-based; details: Plasmodium falciparum, 3D7, Erythrocyte, 72 h
# Outline: (§1)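 Blood-stage cultures at 2% hematocrit, human O+ RBCs, RPMI 1640 + 25 mM HEPES, 0.5% Albumax-I, 23 mM bicarbonate, 92 μM hypoxanthine. Start at 0.5% parasitemia; 72 h at 37°C, 5% CO₂; freeze-thaw, then SYBR Green in saponin/Triton lysis buffer, 4 h RT dark; fluorescence ex 485/em 535 nm. 10-point curves, technical duplicates or triplicates, final 0.5% DMSO; four-parameter fit gives EC₅₀; mean ± std dev of biological replicates.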
# [2] = test system: HepG2; experiment: (§2) Cytotoxicity against human HepG2 cells assessed as reduction in cell viability incubated for 72 hrs by CellTiter-Glo assay; type: toxicity, cell-based; details: hepg2, 72 h
# [3] = test system: Plasmodium falciparum; experiment: Antiplasmodial activity against drug resistant Plasmodium falciparum Dd2 infected in human RBC assessed as parasite growth inhibition incubated for 72 hrs by SYBR Green dye based fluorescence assay; type: functional, organism-based; details: Plasmodium falciparum, Dd2, Erythrocyte, 72 h; outline: as §1
# [4] = Metabolic stability in human liver microsomes assessed as intrinsic clearance per mg of protein at 1 uM incubated for 60 mins presence of NADPH regenerating buffer system by LC-MS analysis; type: ADME, Microsome; details: 1 h
# [5] = Kinetic solubility of compound in PBS at pH 2 by HPLC analysis; type: physicochemical; details: read-out: Kinetic_solubility
# [6] = Kinetic solubility of compound in PBS at pH 6.5 by HPLC analysis; type: physicochemical; details: read-out: Kinetic_solubility
# [7] = test system: Plasmodium berghei; experiment: Antiplasmodial activity against liver stage Plasmodium berghei ANKA expressing GFP-Luc-SMCO infected in human HepG2-A16-CD81EGFP cells assessed as reduction in liver-stage development of luciferase-expressing parasite by luciferase reporter gene based bioluminescence assay; type: functional, organism-based
# Outline: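 Pb-Luc (P. berghei ANKA-GFP-Luc-SMCON) sporozoites infect HepG2-A16-CD81EGFP cells in phenol red-free DMEM with 5% FBS, glutamine, penicillin/streptomycin; compounds scored for blocking liver-stage development by luciferase signal.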
# [8] = test system: Plasmodium falciparum; experiment: Antiplasmodial activity against Plasmodium falciparum mature stage V gametocyte assessed as inhibition of male gametocyte formation at 25 uM by luciferase reporter assay; type: functional, organism-based
# [9] = test system: Plasmodium falciparum; experiment: Antiplasmodial activity against Plasmodium falciparum mature stage V gametocyte assessed as inhibition of female gametocyte formation by luciferase reporter assay; type: functional, organism-based
# [10] = as §2; type: toxicity, cell-based; details: HepG2 cells
# [11] = test system: Plasmodium falciparum; experiment: Antiplasmodial activity against Plasmodium falciparum 3D7 infected in human RBC assessed as parasite growth inhibition incubated for 48 hrs by 3H-hypoxanthine incorporation assay; type: functional, organism-based; details: 3D7, Erythrocyte
# [12] = test system: Plasmodium falciparum; experiment: Antiplasmodial activity against Plasmodium falciparum 3D7 assessed as parasite growth inhibition incubated for 48 hrs followed by compound washout further infected in RBC cells for 28 days by hemocrit analysis; type: functional, organism-based
# [13] = test system: Plasmodium falciparum; experiment: Antiplasmodial activity against Plasmodium falciparum NF54 infected in human RBC assessed as parasite growth inhibition incubated for 72 hrs by SYBR Green dye based fluorescence assay; type: functional, organism-based; details: NF54, Erythrocyte
# [14] = test system: Plasmodium falciparum; experiment: Antiplasmodial activity against chloroquine and pyrimethamine resistant Plasmodium falciparum K1 infected in human RBC assessed as parasite growth inhibition incubated for 72 hrs by SYBR Green dye based fluorescence assay; type: functional, organism-based; details: K1, Erythrocyte
# [15] = test system: Plasmodium falciparum; experiment: Antiplasmodial activity against chloroquine and pyrimethamine resistant Plasmodium falciparum 7G8 infected in human RBC assessed as parasite growth inhibition incubated for 72 hrs by SYBR Green dye based fluorescence assay; type: functional, organism-based; details: 7G8, Erythrocyte
# [16] = test system: Plasmodium falciparum; experiment: Antiplasmodial activity against chloroquine, atovaquone and pyrimethamine resistant Plasmodium falciparum TM90C2B infected in human RBC assessed as parasite growth inhibition incubated for 72 hrs by SYBR Green dye based fluorescence assay; type: functional, organism-based; details: Erythrocyte
# [17] = test system: Plasmodium falciparum; experiment: Antiplasmodial activity against piperaquine and pyrimethamine resistant Plasmodium falciparum RF12 infected in human RBC assessed as parasite growth inhibition incubated for 72 hrs by SYBR Green dye based fluorescence assay; type: functional, organism-based; details: RF12, Erythrocyte
# [18] = test system: Plasmodium falciparum; experiment: Antiplasmodial activity against chloroquine and pyrimethamine resistant Plasmodium falciparum Dd2 infected in human RBC assessed as parasite growth inhibition incubated for 72 hrs by SYBR Green dye based fluorescence assay; type: functional, organism-based; details: Dd2, Erythrocyte
# Outline: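 O+ human RBCs at 2% hematocrit and 0.5% starting parasitemia, in RPMI 1640 with 25 mM HEPES, 0.5% Albumax-I, bicarbonate and hypoxanthine. Serial dilutions in triplicate, 0.5% DMSO final, 72 h at 37°C, 5% CO2. Frozen at −80°C, lysed with SYBR Green in saponin/Triton buffer for 4 h in the dark. Ex 485/em 535 nm. EC50 from four-parameter fit; biphasic fit where curves were biphasic.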
# [19] = test system: Plasmodium falciparum; experiment: Antiplasmodial activity against chloroquine resistant Plasmodium falciparum Dd2-GC03 mutant replaced with 3D7 pfcrt sequence at endogenous pfcrt Dd2 locus infected in human RBC assessed as parasite growth inhibition incubated for 72 hrs by SYBR Green dye based fluorescence assay; type: functional, organism-based; details: Erythrocyte
# Outline: (§3)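 Gene-edited Dd2 lines with the endogenous pfcrt locus replaced by zinc-finger nuclease editing. Concentration-response curves run with technical duplicates at each concentration; values are the average of two biological replicates, with std dev given where more replicates were collected.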
# [20] = test system: Plasmodium falciparum; experiment: Antiplasmodial activity against chloroquine resistant Plasmodium falciparum Dd2-Dd2 mutant replaced with recombinant Dd2 sequence at endogenous pfcrt Dd2 locus infected in human RBC assessed as parasite growth inhibition incubated for 72 hrs by SYBR Green dye based fluorescence assay; type: functional, organism-based; details: Erythrocyte; outline: as §3
# [21] = test system: Plasmodium falciparum; experiment: Antiplasmodial activity against chloroquine and piperaquine resistant Plasmodium falciparum Dd2-M343L mutant replaced with endogenous pfcrt locus with the recombinant Dd2 sequence and the PPQ resistance-conferring M343L at endogenous pfcrt Dd2 locus infected in human RBC assessed as parasite growth inhibition incubated for 72 hrs by SYBR Green dye based fluorescence assay; type: functional, organism-based; details: Erythrocyte; outline: as §3
# [22] = test system: Plasmodium falciparum; experiment: Antiplasmodial activity against lab-derived […] resistant Plasmodium falciparum Dd2-PfeEF2 mutant infected in human RBC assessed as parasite growth inhibition incubated for 72 hrs by SYBR Green dye based fluorescence assay; type: functional, organism-based; details: Erythrocyte
# [23] = test system: Plasmodium falciparum; experiment: Antiplasmodial activity against lab-derived MMV390048 resistant Plasmodium falciparum Dd2-Pfpi4K mutant infected in human RBC assessed as parasite growth inhibition incubated for 72 hrs by SYBR Green dye based fluorescence assay; type: functional, organism-based; details: Erythrocyte
# [24] = test system: Plasmodium falciparum; experiment: Antiplasmodial activity against lab-derived DSM265 resistant Plasmodium falciparum Dd2-PfDHODH mutant infected in human RBC assessed as parasite growth inhibition incubated for 72 hrs by SYBR Green dye based fluorescence assay; type: functional, organism-based; details: Erythrocyte
# [25] = test system: Plasmodium falciparum; experiment: Antiplasmodial activity against lab-derived ELQ300 resistant Plasmodium falciparum Dd2-PfCytB mutant infected in human RBC assessed as parasite growth inhibition incubated for 72 hrs by SYBR Green dye based fluorescence assay; type: functional, organism-based; details: Erythrocyte
# [26] = test system: Hemozoin; experiment: Inhibition of Beta-hematin assessed as bis-pyridyl-Fe(III)PPIX complex formation incubated for 5 hrs by NP40 detergent-mediated colorimetric assay
# [27] = Inhibition of hemozoin formation in sorbitol-synchronized early ring stage plasmodium falciparum NF54 trophozoites assessed as fold increase in free heme-Fe level at 3 times EC50 incubated for 32 hrs by flow cytometry analysis; type: functional
# Outline: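 Trophozoites were saponin-released (0.05%), PBS-washed, counted by flow cytometry, then hypotonically lysed and sonicated. Heme was fractionated with HEPES, SDS, pyridine and NaOH and read as Fe(III)heme–pyridine absorbance against a heme standard curve (fg/cell). Three biological replicates; Student's t-test.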
# [28] = test system: Plasmodium falciparum; experiment: Antiplasmodial activity against Plasmodium falciparum NF54 expressing transgenic luciferase assessed as parasite kill rate at trophozoite stage incubated for 72 hrs by bioluminescence relative rate of kill (BRRoK) assay; type: functional, organism-based; details: RBC
# [29] = test system: Plasmodium falciparum; experiment: Antiplasmodial activity against Plasmodium falciparum NF54 expressing transgenic luciferase assessed as parasite kill rate at trophozoite stage incubated for 6 hrs by bioluminescence relative rate of kill (BRRoK) assay; type: functional, organism-based; details: RBC
# [30] = test system: Plasmodium falciparum; experiment: Inhibition of hemozoin formation in sorbitol-synchronized early ring stage plasmodium falciparum NF54 trophozoites assessed as increase in free heme level at 0.5 to 3 times EC50 incubated for 32 hrs by flow cytometry analysis; type: functional; details: DDE = dose-dependent effect
# [31] = test system: Plasmodium falciparum; experiment: Inhibition of hemozoin formation in sorbitol-synchronized early ring stage plasmodium falciparum NF54 trophozoites assessed as increase in free heme-Fe level at 0.5 to 3 times EC50 incubated for 32 hrs by flow cytometry analysis; type: functional; details: DDE = dose-dependent effect
# [32] = test system: Plasmodium falciparum; experiment: Inhibition of hemozoin formation in sorbitol-synchronized early ring stage plasmodium falciparum NF54 trophozoites assessed as decrease in free hemozoin level at 0.5 to 3 times EC50 incubated for 32 hrs by flow cytometry analysis; type: functional; details: DDE = dose-dependent effect
# [33] = test system: Plasmodium falciparum; experiment: Inhibition of hemozoin formation in sorbitol-synchronized early ring stage plasmodium falciparum NF54 trophozoites assessed as decrease in free hemozoin-Fe level at 0.5 to 3 times EC50 incubated for 32 hrs by flow cytometry analysis; type: functional; details: DDE = dose-dependent effect
SMILES,pEC50 [1],pEC50 [3],solubility kinetic [5],solubility kinetic [6],CC50 at 72 h [10],pEC50 [11],pIC50 [26],Activity [28],Activity [29],further results
Cc1ccccc1N(C)C(=O)C(c1cccnc1)N(Cc1cc(C(F)(F)F)ccc1F)C1CC1 (racemic),6.51,6.34,> 47 µg/mL,1.5 µg/mL,,,,,,CC50 [2]: > 30000 nM; CLH [4]: 548 µL/min/mg; pEC50 [7]: 5.15; pEC50 [8]: 4.22; pEC50 [9]: < 4.60
Cc1ccccc1-n1nnnc1C(c1cncnc1)N(Cc1cccc(C(F)(F)F)c1)C1CC1 (racemic),6.40,5.74,1.5 µg/mL,1.5 µg/mL,33000 nM,5.77,3.51,,,Activity [12]: Active; pEC50 [13]: 6.08; pEC50 [14]: 6.34; pEC50 [15]: 6.80; pEC50 [16]: 6.18; pEC50 [17]: 5.96; pEC50 [18]: 5.74; pEC50 [19]: 5.32; pEC50 [20]: 5.62; pEC50 [21]: 6.05; pEC50 [22]: 5.80; pEC50 [23]: 5.70; pEC50 [24]: 5.70; pEC50 [25]: 5.70; fold change (FC) [27]: 6
C[C@@H]1CC[C@H]2[C@@H](C)C(=O)O[C@@H]3O[C@@]4(C)CC[C@@H]1[C@]32OO4 [ARTEMISININ],7.89,,,,> 30000 nM,7.52,,Active,Active,
O=C1C(O)=C([C@H]2CC[C@H](c3ccc(Cl)cc3)CC2)C(=O)c2ccccc21 [ATOVAQUONE],8.89,,,,> 30000 nM,9.00,,Active,Active,
CCN(CC)CCCC(C)Nc1ccnc2cc(Cl)ccc12 (stereo unspecified) [CHLOROQUINE],7.85,,,,> 30000 nM,7.68,4.72,Active,Active,inhibition [30]: Dde; inhibition [31]: Dde; inhibition [32]: Dde; inhibition [33]: Dde
